This is an account of results in ChEMBL document CHEMBL1138589, “Development of novel aminoglycoside (NB54) with reduced toxicity and enhanced suppression of disease-causing premature stop mutations” (J Med Chem, 2009).

The subject of data set [1] is Nucleic Acid. Briefly: Suppression of CFTR G542X nonsense mutant cDNA translation in TNT rabbit reticulocyte lysate transcription translation system at 25 to 100 uM at 30 degC after 90 mins by luciferase reporter gene assay. The essentials:
(§1)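 A dual luciferase reporter plasmid carrying the nonsense-mutation context was used. Luciferase activities were read with a dual luciferase assay kit after incubation, and readthrough was calculated by a previously described method. Translation inhibition was monitored as the ratio of Renilla luciferase activity with versus without aminoglycoside.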

Data set [2] has as its system Nucleic Acid. Briefly: Suppression of CFTR W1282X nonsense mutant cDNA translation in TNT rabbit reticulocyte lysate transcription translation system at 25 to 100 uM at 30 degC after 90 mins by luciferase reporter gene assay. The method in brief: as §1
Data set [3] concerns Nucleic Acid. Briefly: Suppression of Dystrophin R3381X nonsense mutant cDNA translation in TNT rabbit reticulocyte lysate transcription translation system at 25 to 100 uM at 30 degC after 90 mins by luciferase reporter gene assay. The essentials:
as §1

The test system of data set [4] is Nucleic Acid. Briefly: Suppression of IDUA Q70X nonsense mutant cDNA translation in TNT rabbit reticulocyte lysate transcription translation system at 25 to 100 uM at 30 degC after 90 mins by luciferase reporter gene assay. The method in brief:
as §1

Data set [5] concerns Nucleic Acid. Briefly: Suppression of PCDH15 R3X nonsense mutant cDNA translation in TNT rabbit reticulocyte lysate transcription translation system at 25 to 100 uM at 30 degC after 90 mins by luciferase reporter gene assay. The method in brief:
as §1

Data set [6] deals with Escherichia coli. Briefly: Antibacterial activity against Escherichia coli R477-100 by double-microdilution method. It counts as functional.
Data set [7] has as its system Nucleic Acid. Briefly: Suppression of PCDH15 R245X nonsense mutant cDNA translation in TNT rabbit reticulocyte lysate transcription translation system at 25 to 100 uM at 30 degC after 90 mins by luciferase reporter gene assay. The essentials:
as §1

Data set [8] concerns Nucleic Acid. Briefly: Suppression of IDUA W402X nonsense mutant cDNA translation in TNT rabbit reticulocyte lysate transcription translation system at 25 to 100 uM at 30 degC after 90 mins by luciferase reporter gene assay. The essentials: as §1
Data set [9] deals with Nucleic Acid. Briefly: Suppression of PCDH15 R3X nonsense mutant cDNA translation in african green monkey COS7 cells at 0.25 mg/mL. It counts as cell-based. As to conditions: COS-7. The method in brief: (§2)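 COS-7 cells were lipofected with the dual luciferase construct carrying PCDH15 R3X, and drugs were added 5 h after transfection at varying concentrations. Maximal doses were set from LC50 in COS-7 cells to keep cell viability above 80%. Stop-codon readthrough was read by dual luciferase assay and calculated by a previously described method.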

The next data set relates to HEK293. Briefly: (§3) Toxicity against HEK293 cells. It counts as cell-based. To be noted: human, hek293; read-out: LC50 (the source's name).
Data set [10] in a line: Toxicity against african green monkey COS7 cells. The format is cell-based, COS-7. To be noted: chlorocebus aethiops, read-out: LC50 (the source's name).
Another data set has as its system MDCK. Briefly: (§4) Toxicity against MDCK cells. The format is cell-based, Canis lupus familiaris. To be noted: dog, mdck; read-out: LC50 (the source's name).
Another data set deals with Mus musculus. Briefly: Acute toxicity in iv dosed BALB/c mouse assessed as mortality administered as single dose after 4 days. To be noted: in vivo, 96 h. The format is organism-based. The method in brief:
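Male BALB/c mice, […] (18-20 g), 12 h light/dark cycle at 20-22 °C, food and water ad libitum. Single intravenous tail-vein injection of 150 µL of drug in PBS (pH 7), 8 animals per concentration. Appearance, behaviour and mortality were monitored for 4 days, and LD50 was derived by the Reed and Muench method.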

Data set [11] concerns Escherichia coli. Briefly: Inhibition of protein translation in Escherichia coli by coupled transcription/translation assay. The format is functional.
A short description of data set [12]: as §3. It counts as cell-based. To be noted: human, HEK293 cells; read-out: LC50 (the source's name).
Data set [13] is described as follows: as §4. To be noted: dog, MDCK cells; read-out: LC50 (the source's name). It counts as cell-based, Canis lupus familiaris.
For data set [14], the system named is Nucleic Acid. Briefly: Suppression of PCDH15 R3X nonsense mutant cDNA translation in african green monkey COS7 cells at 0.5 mg/mL. It counts as cell-based. As to conditions: COS-7. The essentials: as §2
Data set [15] can be described thus: Ototoxicity in mouse organ of Corti cochlear explants assessed as inner hair cell loss at 0.1 mM by F-actin staining. The format is toxicity. As to conditions: 100 µM. The method in brief: (§5)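 Cochlea dissected from postnatal day 3 mice; organ of Corti/spiral ganglion flat preparation cultured serum-free (BME, supplement, 1% BSA, 2 mM glutamine, glucose, penicillin) at 37°C, 5% CO2, 24 h before medium swapped for drug-containing medium. Fixed in 4% paraformaldehyde, permeabilized with Triton X-100, blocked with goat serum, F-actin stained with fluorescent phalloidin; basal segments examined.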

Data set [16] is described as follows: Ototoxicity in mouse organ of Corti cochlear explants assessed as outer hair cell loss at 0.1 mM by F-actin staining. It counts as toxicity. As to conditions: 100 µM. The essentials: as §5
Data set [17] is described as follows: Ototoxicity in mouse organ of Corti cochlear explants assessed as inner hair cell loss at 1 mM by F-actin staining. It counts as toxicity. As to conditions: 1000 µM. The method in brief:
as §5

Data set [18] can be described thus: Ototoxicity in mouse organ of Corti cochlear explants assessed as inner hair cell loss at 0.2 mM by F-actin staining. The format is toxicity. To be noted: 200 µM. The essentials: as §5
The nature of data set [19]: Ototoxicity in mouse organ of Corti cochlear explants assessed as outer hair cell loss at 0.2 mM by F-actin staining. It counts as toxicity. As to conditions: 200 µM. The method in brief:
as §5

The test system of data set [20] is Ribosomal RNA A-site. Briefly: Binding affinity to human cytoplasmic ribosomal RNA A-site assessed as thermal stability at compound/RNA ratio of 5 by UV melting profile method. The format is nucleic-acid assay. The method in brief: (§6)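 UV melting of RNA A-site model oligonucleotide, 2 µM in strand, drug 0 to 10 µM, in 10 mM EPPS (pH 7.0), 10 mM NaCl. RNA preheated 85 °C 5 min and slowly cooled. Absorbance read at 274 nm, 1 cm path, 0.5 °C steps with 1.5 min equilibration per step; ΔTm derived.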

A short description of data set [21]: Ototoxicity in mouse organ of Corti cochlear explants assessed as outer hair cell loss at 1 mM by F-actin staining. As to conditions: 1000 µM. It counts as toxicity. The essentials: as §5
Data set [22] has as its system Nucleic Acid. Briefly: Suppression of PCDH15 R3X nonsense mutant cDNA translation in african green monkey COS7 cells at 1 mg/mL. The format is cell-based. As to conditions: COS-7. The essentials: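 Dual luciferase reporter carrying PCDH15-R3X transfected into COS-7 cells by lipofection. Compound added 5 h post-transfection. Luciferase activity measured with a dual luciferase assay system, and readthrough calculated by a previously described method.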

In data set [23] the test system is Ribosomal RNA A-site. Briefly: Binding affinity to human cytoplasmic ribosomal RNA A-site. The format is nucleic-acid assay. The method in brief: as §6

In brackets after ≈: the same amount, converted by molar mass.

Consider GENTAMICIN [listing 1 of 2 here], for which the Activity in the data set on Nucleic Acid [1], with Nucleic Acid [2], in the data set with Nucleic Acid [3], in the data set on Nucleic Acid [4], in the data set on Nucleic Acid [5] and in the data set on Nucleic Acid [7] was 50% in each case. The Activity in the data set with Nucleic Acid [8] was 50%; in the data set on Nucleic Acid [9], 1.86%. Moreover, the MIC with Escherichia coli [6] came out at 6 µM.

As for GENTAMICIN [listing 2 of 2 here], the CC50 with HEK293 was determined as 1100 µM; in data set [10] (cos-7) it was 750 µM; in the data set with MDCK, 780 µM. Moreover, the LD50 with Mus musculus was found to be 60 mg/kg. In the data set on Escherichia coli [11], this compound had an IC50 of 0.02 µM.

For `NC[C@@H]1O[C@H](O[C@H]2[C@@H](O)[C@H](O[C@@H]3[C@@H](O)[C@H](N)C[C@H](N)[C@H]3O[C@H]3O[C@H](CO)[C@@H](O)[C@H](O)[C@H]3N)O[C@@H]2CO)[C@H](N)[C@@H](O)[C@@H]1O` [PAROMOMYCIN], the Activity in the data set on Nucleic Acid [1], with Nucleic Acid [2], in the data set on Nucleic Acid [3], in the data set on Nucleic Acid [4], with Nucleic Acid [5] and in the data set on Nucleic Acid [7] was 40% in each case. For the same compound, the Activity worked out at 40% in the data set with Nucleic Acid [8] and 1.62% in the data set on Nucleic Acid [14]. The CC50 in [12] was found to be 1200 µM; in data set [10] (COS7 cells), 1400 µM; in data set [13] it was 1500 µM. Besides, the median lethal dose (LD50) in the data set with Mus musculus amounted to 80 mg/kg. Further, the MIC against Escherichia coli [6] came to 22 µM (≈ 13.5 µg/mL). The compound also yielded an IC50 in the data set with Escherichia coli [11] (Escherichia coli) of 0.056 µM.

As to `NCC[C@H](O)C(=O)N[C@@H]1C[C@H](N)[C@@H](O[C@H]2O[C@H](CO)[C@@H](O)[C@H](O)[C@H]2N)[C@H](O[C@@H]2O[C@H](CN)[C@@H](O)[C@H]2O)[C@H]1O`, the Activity in the data set with Nucleic Acid [1] is 50%; in the data set with Nucleic Acid [2] it was 50%; in the data set with Nucleic Acid [3], 50%; with Nucleic Acid [4] it was 50%; in the data set on Nucleic Acid [5], 50%; in [15] it was “Non-toxic”. Also, the Activity result in data set [16] was “Non-toxic”; in data set [17], “Non-toxic”; in data set [18], “Toxic”; in data set [19], “Toxic”; in [21], “Non-toxic”; with Nucleic Acid [7], 50%. Moreover, the Activity in the data set with Nucleic Acid [8] was 50%; in the data set with Nucleic Acid [22], 5.25%. Also, the CC50 is 2800 µM in the data set on HEK293, 9300 µM in data set [10] (cos-7) and 3300 µM in the data set with MDCK. For the same compound, the median lethal dose (LD50) in the data set with Mus musculus worked out at 500 mg/kg. The compound further came in with a minimal inhibitory concentration (MIC) in the data set with Escherichia coli [6] of 588 µM (≈ 327 µg/mL). In addition, the ΔTm in the data set on Ribosomal RNA A-site [20] amounted to 9.7 °C. For the same compound, the 50% inhibitory concentration (IC50) in the data set with Escherichia coli [11] (Escherichia coli) was determined as 0.159 µM.

In the data set with Ribosomal RNA A-site [23], `NC[C@H]1O[C@@H](O[C@@H]2[C@@H](O)[C@H](N)C[C@H](N)[C@H]2O[C@H]2O[C@H](CO)[C@@H](O)[C@H](O)[C@H]2N)[C@H](O)[C@@H]1O` yielded a Ka of 4.7 ×10³ /M. Further, the Activity is 30% in the data set with Nucleic Acid [1]; 30% with Nucleic Acid [2]; 30% in the data set with Nucleic Acid [3]; 30% in the data set with Nucleic Acid [4]; 30% with Nucleic Acid [5]; “Non-toxic” in data set [15]. In addition, the Activity result was “Non-toxic” in [16]; “Non-toxic” in [17]; “Toxic” in [18]; “Toxic” in [19]; “Non-toxic” in data set [21]; 30% with Nucleic Acid [7]. Also, the Activity amounted to 30% in the data set on Nucleic Acid [8] and 2.75% with Nucleic Acid [22]. Moreover, the CC50 was 7400 µM in data set [12], 10800 µM in [10] (COS7 cells) and 11500 µM in [13]. In the data set with Mus musculus, the LD50 turned out to be 240 mg/kg. In addition, in the data set with Escherichia coli [6], it took 790 µM (≈ 359 µg/mL) to inhibit growth (MIC). Further, the shift in melting temperature (ΔTm) in the data set on Ribosomal RNA A-site [20] amounted to 4.5 °C. The compound further gave a 50% inhibitory concentration (IC50) with Escherichia coli [11] (Escherichia coli) of 0.415 µM.
